Assay results as given in ChEMBL document CHEMBL5137045, “Discovery of 2-(furan-2-ylmethylene)hydrazine-1-carbothioamide derivatives as novel inhibitors of SARS-CoV-2 main protease” (Eur J Med Chem, 2022).

Each compound was assayed against Replicase polyprotein 1ab (Severe acute respiratory syndrome coronavirus 2) (UniProt P0DTD1) (assay: Inhibition of SARS CoV-2 main protease at 50 uM using DABCYL-KTSAVLQSGFRKM-E(EDANS)-NH2 as substrate preincubated for 30 mins followed by substrate addition and measured after 20 mins relative to control). Conditions: time 50.0 min.
Method in brief: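 FRET protease assay in 40 mM PBS, 100 mM NaCl, 1 mM EDTA, 0.1% Triton, pH 7.3. M^pro (0.5 μM) was preincubated with inhibitor 30 min at room temperature, then 20 μM substrate was added. Cleavage fluorescence (ex 360/em 460 nm) was read for 20 min. This covers preliminary screening and IC50; IC50 from Hill1 fit.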

Compound	inhibition [%]
Cc1c(NC(=S)N/N=C/C(Cl)=C/c2ccc([N+](=O)[O-])cc2)c(=O)n(-c2ccccc2)n1C	21.2
O=C(N/N=C/c1ccc(-c2ccc([N+](=O)[O-])cc2)o1)c1cc2ccccc2cc1O	< 20
O=[N+]([O-])c1ccc(-c2ccc(/C=N/c3cccc(-c4nc5ccccc5o4)c3)o2)cc1	21.3
CC1=CC2=NC(=O)/C(=C\c3ccc(-c4cccc(C(=O)O)c4)o3)C(=N)N2O1	< 20
O=C(CSc1nnnn1-c1ccccc1)N/N=C/c1ccc(-c2ccccc2C(=O)O)o1	45.3
O=C(O)c1cc(-c2ccc(/C=C3\NC(=O)N(Cc4ccccc4F)C3=O)o2)ccc1Cl	53.4
NC(=S)N/N=C/c1ccc(-c2ccc(Cl)c(Cl)c2)o1	49.8
CCOC(=O)c1ccc(-c2ccc(/C=N/NC(=O)Cn3c4ccccc4c(=O)c4ccccc43)o2)cc1	< 20
N#Cc1c(/N=C/c2ccc(-c3ccc(Cl)c(C(=O)O)c3)o2)sc2c1CCCC2	< 20
O=C(Cn1c2ccccc2c(=O)c2ccccc21)N/N=C/c1ccc(-c2ccc([N+](=O)[O-])cc2)o1	30
COc1ccc(/N=C2/S/C(=C\c3ccc(-c4ccc(Cl)c(C(=O)O)c4)o3)C(=O)N2C)cc1	27.1
O=C(O)c1cccc(-c2ccc(/C=N/NC(=S)Nc3ccc(Cl)cc3)o2)c1	43.8
COc1c(C(=O)O)cccc1-c1ccc(/C=N/NC(N)=S)o1	79.8
Cc1c(NC(=S)NC(=O)c2cccc(I)c2)c(=O)n(-c2ccccc2)n1C	< 20
Nc1nonc1-c1cc2ccccc2n1CC(=O)N/N=C/c1ccc(-c2cccc(C(=O)O)c2)o1	< 20
O=[N+]([O-])c1cccc(-c2ccc(/C=N/NC(=S)NC3CCS(=O)(=O)C3)o2)c1 (stereo not drawn)	30.2
COc1ccccc1OCC(=O)N/N=C/c1ccc(-c2cccc([N+](=O)[O-])c2)o1	24.2
Cc1c(NC(=S)NC(=O)c2ccccc2)c(=O)n(-c2ccccc2)n1C	< 20
O=C(O)c1cccc(-c2ccc(/C=N/NC(=O)C3COc4ccccc4O3)o2)c1 (stereo not drawn)	33.7
NC(=S)N/N=C/c1ccc(-c2ccc(C(=O)O)cc2)cc1	64
Cc1c(NC(=S)NCc2ccco2)c(=O)n(-c2ccccc2)n1C	< 20
Cc1cccc(NC(=O)CN2C(=O)N/C(=C\c3ccc(-c4cccc(C(=O)O)c4)o3)C2=O)c1	24.2
Nc1nonc1-c1nc2ccccc2n1CC(=O)N/N=C/c1ccc(-c2cccc(C(F)(F)F)c2)o1	25.5

Compound	inhibition [%]
Cc1c(N=C(S)Nc2ccccc2)c(=O)n(-c2ccccc2)n1C	< 20
NC(=O)N/N=C/c1ccc(-c2ccc([N+](=O)[O-])cc2)o1	< 20
O=C(O)c1cc(-c2ccc(/C=N/Nc3nc4nonc4nc3Nc3ccc(Br)cc3)o2)ccc1O	45.9
O=C(NCCCn1ccnc1)/C(=C\c1ccc(-c2cccc([N+](=O)[O-])c2)o1)NC(=O)c1ccccc1	28.8
CSC1=NSC2=NC(=O)/C(=C\c3ccc(-c4cccc(C(=O)O)c4)o3)C(=N)N12	< 20
Cc1cc(-c2ccc(/C=N/NC(=O)Nc3ccccc3)o2)c(C)c([N+](=O)[O-])c1	< 20
COCc1cc(C)nc(OCC(=O)N/N=C/c2ccc(-c3cccc(C(=O)O)c3)o2)c1C#N	37.3
Nc1nnnn1CC(=O)N/N=C/c1ccc(-c2ccccc2C(=O)O)o1	34.5
O=C1NN(c2ccc(F)cc2)C(=O)/C1=C\c1ccc(-c2cccc(C(=O)O)c2)o1	33.8
Cc1c(NC(=S)N/N=C/c2ccc(-c3ccc(Br)cc3)o2)c(=O)n(-c2ccccc2)n1C	27.7
O=C(Cn1c2ccccc2c(=O)c2ccccc21)N/N=C/c1ccc(-c2ccccc2)o1	21.3
O=C(N/N=C/c1ccc(-c2ccc([N+](=O)[O-])cc2)o1)/C(=C\c1ccccc1O)NC(=O)c1ccccc1	38.3
O=c1sn(-c2cccc3ccccc23)c(=O)n1Cc1ccccc1	98.6
COc1ccc(-c2ccc(/C=N/NC(=O)Cn3c(-c4nonc4N)nc4ccccc43)o2)c([N+](=O)[O-])c1	< 20
O=C(CNC(=O)c1ccccc1F)N/N=C/c1ccc([N+](=O)[O-])o1	< 20
Cc1ccc(OCC(=O)N/N=C/c2ccc(-c3cc([N+](=O)[O-])ccc3Cl)o2)c(C)c1	< 20
COCc1cc(C)nc(OCC(=O)N/N=C/c2ccc(-c3ccc(C(=O)O)cc3)o2)c1C#N	36.2
Nc1nonc1-c1nc2ccccc2n1CC(=O)N/N=C/c1ccc(-c2ccccc2C(=O)O)o1	41.7
O=C(Cn1c2ccccc2c(=O)c2ccccc21)N/N=C/c1ccc(-c2ccc(O)c(C(=O)O)c2)o1	54.5
O=C(O)c1cc(-c2ccc(/C=N/Nc3nc(Nc4ccccc4)nc(Nc4ccccc4)n3)o2)ccc1O	34.6
Cc1c(NC(=S)N(C)CCC#N)c(=O)n(-c2ccccc2)n1C	< 20
O=C(Cn1c2ccccc2c(=O)c2ccccc21)N/N=C/c1ccc(-c2cccc([N+](=O)[O-])c2)o1	26.8
N#C/C(=C\c1ccc(-c2cccc(C(=O)O)c2)o1)c1nc2ccccc2[nH]1	< 20

Compound	inhibition [%]
C=C(C)CNC(=S)Nc1c(C)n(C)n(-c2ccccc2)c1=O	< 20
O=C(COCc1ccccc1Cl)N/N=C/c1ccc(-c2ccc([N+](=O)[O-])cc2)o1	23.3
CCNC(S)=Nc1c(C)n(C)n(-c2ccccc2)c1=O	< 20
O=C(O)c1cccc(-c2ccc(/C=N/n3cnc4sc5c(c4c3=O)CCCC5)o2)c1	30
Cc1c(NC(=S)NC(=O)c2cccc(Br)c2)c(=O)n(-c2ccccc2)n1C	< 20
O=C(Cn1c2ccccc2c(=O)c2ccccc21)N/N=C/c1ccc(-c2cc([N+](=O)[O-])ccc2Cl)o1	< 20
O=C1NC(=S)N/C1=C/c1ccc(-c2ccccc2C(=O)O)o1	< 20
Cc1cc(C(=O)O)ccc1-c1ccc(/C=N/NC(=S)NCc2ccccc2)o1	55.9
CNC(=S)N/N=C/c1ccc(-c2cccc(C(=O)O)c2)o1	22.2
O=C(CNc1ccc2ccccc2c1)N/N=C/c1ccc(-c2ccc([N+](=O)[O-])cc2)o1	23
Cc1ccc([N+](=O)[O-])cc1-c1ccc(/C=N/NC(=O)Cn2c3ccccc3c(=O)c3ccccc32)o1	22.5
Cc1c(NC(=S)NC(=O)c2ccc(F)cc2)c(=O)n(-c2ccccc2)n1C	< 20
Cc1ccc(-c2ccc(/C=N/NC(=O)Cn3c4ccccc4c(=O)c4ccccc43)o2)cc1[N+](=O)[O-]	55.4
COCc1c(Br)c(C)nc(OCC(=O)N/N=C/c2ccc(-c3ccc(Cl)c(C(=O)O)c3)o2)c1C#N	38.3
C/C(=N\NC(=S)Nc1c(C)n(C)n(-c2ccccc2)c1=O)c1cccc([N+](=O)[O-])c1	< 20
NC(=S)N/N=C/c1ccc(-c2cccc3ccccc23)o1	73.2
CCOC(=O)N/N=C/c1ccc(-c2cccc(C(=O)O)c2)o1	29.4
Cc1c(NC(=S)NC(=O)c2ccncc2)c(=O)n(-c2ccccc2)n1C	< 20
C=CCNC(=S)N/N=C/c1ccc(-c2ccc([N+](=O)[O-])cc2)o1	51.4
Cc1c(NC(N)=S)c(=O)n(-c2ccccc2)n1C	< 20
Cc1c(NC(=S)NC(=O)CC(C)C)c(=O)n(-c2ccccc2)n1C	< 20
O=C(N/N=C/c1ccc(-c2cccc(C(=O)O)c2)o1)Nc1ccc(Cl)cc1	44.6
